Experimental data: ChEMBL document CHEMBL1142526, “Synthesis of new pyrazolo[5,1-c][1,2,4] benzotriazines, pyrazolo[5,1-c]pyrido[4,3-e][1,2,4] triazines and their open analogues as cytotoxic agents in normoxic and hypoxic conditions” (Bioorg Med Chem, 2008)
The source made the active and inactive calls. No cut-off for these calls is given here.

Assays:
[1] = test system: HCT-8; assay: Cytotoxicity against human HCT8 cells at 100 uM after 72 hrs by SRB assay; assay type: functional; settings: HCT-8, 72 h
In short: (§1)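 Single-concentration growth inhibition of HCT-8 cells: seeded at 5000/well with 24 h adherence at 37 °C in 5% CO2, then 72 h continuous drug exposure, eight replicate wells. Maximum final DMSO was 0.1%, with DMSO and MMC controls. Protein was stained with 0.4% SRB in 1% acetic acid, solubilised in 10 mM Tris and absorbance read at 540 nm.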

[2] = test system: HCT-8; assay: Cytotoxicity against human HCT8 cells at 10 uM after 72 hrs by SRB assay; assay type: functional; settings: HCT-8, 72 h; in short: as §1
[3] = test system: HCT-8; assay: Cytotoxicity against human HCT8 cells after 72 hrs by SRB assay; assay type: functional, cell-based; settings: HCT-8, 72 h
In short: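 SRB assay on HCT-8 cells seeded at 5000/well and allowed 24 h adherence at 37 °C in 5% CO2, then given 72 h continuous exposure across a 10–100 concentration range, eight wells per condition. Maximum final DMSO was 0.1%. Fixed cells were stained with 0.4% SRB in 1% acetic acid, solubilised in 10 mM Tris and read at 540 nm. IC50 is the concentration giving a 50% reduction in net protein increase versus control.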

[4] = test system: HCT-8; assay: Cell cycle arrest in human HCT8 cells in normoxic condition assessed as accumulation at G2/M phase at 10 uM after 24 hrs by flow cytometry; assay type: functional
In short: (§2)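 HCT-8 cells in D-MEM high glucose with 10% FCS were seeded at 1–2 × 10^6 per 25 cm² flask, left to adhere overnight, then exposed to drug for 24 h under normoxia or hypoxia. Drug was washed out and cells reoxygenated for 48 h. Floating and adherent cells were pooled, fixed in 70% ice-cold ethanol and stained with PI (50 µg/ml) plus RNase A (5 U/ml) for 30 min. Phases and the sub-G1 hypodiploid fraction (DNA fragmentation) were read by flow cytometry.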

[5] = test system: HCT-8; assay: Cell cycle arrest in human HCT8 cells in hypoxic condition assessed as accumulation at G0/G1 phase at 10 uM after 24 hrs by flow cytometry; assay type: functional; in short: as §2
[6] = test system: HCT-8; assay: Cell cycle arrest in human HCT8 cells in hypoxic condition assessed as accumulation at G2/M phase at 10 uM after 24 hrs of drug washout by flow cytometry; assay type: functional; in short: as §2
[7] = test system: HCT-8; assay: Cell cycle arrest in human HCT8 cells in normoxic condition assessed as accumulation at S phase at 10 uM after 24 hrs by flow cytometry; assay type: functional; in short: as §2
[8] = test system: HCT-8; assay: Cell cycle arrest in human HCT8 cells in normoxic condition assessed as accumulation at G0/G1 phase at 10 uM after 24 hrs of drug washout by flow cytometry; assay type: functional
[9] = test system: HCT-8; assay: Cell cycle arrest in human HCT8 cells in normoxic condition assessed as accumulation at G0/G1 phase at 10 uM after 24 hrs by flow cytometry; assay type: functional; in short: as §2
[10] = test system: HCT-8; assay: Effect on cell cycle arrest in human HCT8 cells in normoxic condition assessed as DNA fragmentation at 10 uM after 48 hrs of drug washout by flow cytometry; assay type: functional; in short: as §2
[11] = test system: HCT-8; assay: Effect on cell cycle arrest in human HCT8 cells in normoxic condition assessed as DNA fragmentation at 10 uM after 24 hrs by flow cytometry; assay type: functional; in short: as §2
[12] = test system: HCT-8; assay: Cell cycle arrest in human HCT8 cells in hypoxic condition assessed as accumulation at G0/G1 phase at 10 uM after 24 hrs of drug washout by flow cytometry; assay type: functional; in short: as §2
[13] = test system: HCT-8; assay: Cell cycle arrest in human HCT8 cells in hypoxic condition assessed as accumulation at G2/M phase at 10 uM after 24 hrs by flow cytometry; assay type: functional; in short: as §2
[14] = test system: HCT-8; assay: Effect on cell cycle arrest in human HCT8 cells in hypoxic condition assessed as DNA fragmentation at 10 uM after 24 hrs by flow cytometry; assay type: functional; in short: as §2
[15] = test system: HCT-8; assay: Effect on cell cycle arrest in human HCT8 cells in hypoxic condition assessed as DNA fragmentation at 10 uM after 48 hrs of drug washout by flow cytometry; assay type: functional; in short: as §2
[16] = test system: HCT-8; assay: Cell cycle arrest in human HCT8 cells in normoxic condition assessed as accumulation at G2/M phase at 10 uM after 24 hrs of drug washout by flow cytometry; assay type: functional; in short: as §2
[17] = test system: HCT-8; assay: Cell cycle arrest in human HCT8 cells in hypoxic condition assessed as accumulation at S phase at 10 uM after 24 hrs by flow cytometry; assay type: functional; in short: as §2
[18] = test system: HCT-8; assay: Cell cycle arrest in human HCT8 cells in normoxic condition assessed as accumulation at S phase at 10 uM after 48 hrs of drug washout by flow cytometry; assay type: functional
In short: (§3)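 HCT-8 cells in D-MEM high glucose with 10% FCS, plated at 1–2 × 10^6 per 25 cm² flask and left to adhere overnight. Exposed to 10 µM for 24 h, normoxia or hypoxia (0.1% O₂, 95% N₂/5% CO₂), then washed out and reoxygenated 48 h. Floating plus EDTA-harvested cells fixed in 70% ethanol, stained with PI (50 µg/ml) plus RNase A, phase fractions read by flow cytometry.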

[19] = test system: HCT-8; assay: Cell cycle arrest in human HCT8 cells in hypoxic condition assessed as accumulation at S phase at 10 uM after 48 hrs of drug washout by flow cytometry; assay type: functional; in short: as §3
[20] = test system: HCT-8; assay: Cell cycle arrest in human HCT8 cells in normoxic condition assessed as accumulation at G2/M phase at 10 uM after 48 hrs of drug washout by flow cytometry; assay type: functional; in short: as §3
[21] = test system: HCT-8; assay: Cell cycle arrest in human HCT8 cells in normoxic condition assessed as accumulation at G0/G1 phase at 10 uM after 48 hrs of drug washout by flow cytometry; assay type: functional; in short: as §3
[22] = test system: HCT-8; assay: Induction of ROS production in human HCT8 cells under normoxic condition by flow cytometric method relative to untreated control; assay type: functional, cell-based
In short: (§4)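 Dichlorofluorescein method. HCT-8 cells in D-MEM high glucose with 10% FCS, 1–2 × 10^6 per 25 cm² flask, adhered overnight, then given 10 µM under normoxia or hypoxia. DCFH-DA loaded 20 min at 37 °C. Cells harvested with Puck's EDTA, fluorescence read by flow cytometry with 535 nm filter. Expressed as % over DMSO-treated basal; mean ± SEM of at least three experiments.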

[23] = test system: HCT-8; assay: Cell cycle arrest in human HCT8 cells in hypoxic condition assessed as accumulation at G0/G1 phase at 10 uM after 48 hrs of drug washout by flow cytometry; assay type: functional; in short: as §3
[24] = test system: HCT-8; assay: Cell cycle arrest in human HCT8 cells in hypoxic condition assessed as accumulation at G2/M phase at 10 uM after 48 hrs of drug washout by flow cytometry; assay type: functional; in short: as §3
[25] = test system: HCT-8; assay: Induction of ROS production in human HCT8 cells under hypoxic condition by flow cytometric method relative to untreated control; assay type: functional, cell-based; in short: as §4

CCOC(=O)c1cnn(-c2ccncc2[N+](=O)[O-])c1N
inhibition at 100 µM [1]: 69.7%
inhibition at 10 µM [2]: 24.4%
IC50 [3]: 58.2 µM
IC90 [3]: > 100 µM

CCOC(=O)c1cnn2c1n[n+]([O-])c1cnccc12
inhibition at 100 µM [1]: 97.4%
inhibition at 10 µM [2]: 12.7%
IC50 [3]: 23.8 µM
IC90 [3]: 49.1 µM

COc1ccc(-c2ccc3c(c2)n2nccc2n[n+]3[O-])cc1
inhibition at 100 µM [1]: 21.6%
inhibition at 10 µM [2]: 11%

CCOC(=O)c1cn[nH]c1/N=[N+](/[O-])c1cc([N+](=O)[O-])ccc1O
inhibition at 100 µM [1]: 60.4%
inhibition at 10 µM [2]: 11.7%
IC50 [3]: 65.2 µM
IC90 [3]: > 100 µM

CO[C@@]12[C@H](COC(N)=O)C3=C(C(=O)C(C)=C(N)C3=O)N1C[C@@H]1N[C@@H]12 [MITOMYCIN]
Activity [4]: 22.8%
Activity [5]: 36.3%
Activity [6]: 14.1%
Activity [7]: 36.9%
Activity [8]: 28.2%
Activity [9]: 40.3%
Activity [10]: 44%
Activity [11]: 71.2%
Activity [12]: 43.2%
Activity [13]: 14.6%
Activity [14]: 42.8%
IC50 [3]: 0.083 µM
IC90 [3]: 5.7 µM
Activity [15]: 99%
Activity [16]: 19.2%
Activity [17]: 49.1%

[O-][n+]1nc2ccnn2c2cc(N3CCOCC3)ccc21
inhibition at 100 µM [1]: 25.8%
inhibition at 10 µM [2]: 3.27%

CN1CCN(c2ccc3c(c2)n2nccc2n[n+]3[O-])CC1
inhibition at 100 µM [1]: 32.4%
inhibition at 10 µM [2]: 3.19%

[O-][n+]1nc2ccnn2c2cc(-c3ccccc3)ccc21
inhibition at 100 µM [1]: 35.5%
inhibition at 10 µM [2]: 13.2%

CN1CCN(c2ccc3c(c2)n2ncc([N+](=O)[O-])c2n[n+]3[O-])CC1
Activity [18]: 35.3%
Activity [4]: 22.8%
Activity [5]: 34.6%
inhibition at 100 µM [1]: 93.2%
Activity [6]: 20.2%
Activity [7]: 36.9%
Activity [8]: 48%
Activity [9]: 40.3%
Activity [19]: 40.4%
Activity [10]: 27%
Activity [11]: 39%
Activity [12]: 36.8%
Activity [20]: 24.9%
Activity [21]: 39.8%
Activity [22]: Active
inhibition at 10 µM [2]: 25.1%
Activity [13]: 24.7%
Activity [14]: 46.3%
IC50 [3]: 62.5 µM
IC90 [3]: > 100 µM
Activity [15]: 60%
Activity [23]: 47%
Activity [24]: 12.6%
Activity [16]: 13%
Activity [17]: 40.7%
Activity [25]: Active

CN1CCN(c2ccc3nnc4c([N+](=O)[O-])cnn4c3c2[N+](=O)[O-])CC1
Activity [18]: 35.1%
Activity [4]: 22.2%
Activity [5]: 43.8%
inhibition at 100 µM [1]: 98.7%
Activity [6]: 10.6%
Activity [7]: 37.3%
Activity [8]: 48.6%
Activity [9]: 40.5%
Activity [19]: 45.9%
Activity [10]: 59%
Activity [11]: 42%
Activity [12]: 51.2%
Activity [20]: 35.1%
Activity [21]: 35.1%
Activity [22]: Active
inhibition at 10 µM [2]: 73.8%
Activity [13]: 15.6%
Activity [14]: 42.8%
IC50 [3]: 5.98 µM
IC90 [3]: 18.5 µM
Activity [15]: 21%
Activity [23]: 31.1%
Activity [24]: 23%
Activity [16]: 13.4%
Activity [17]: 40.5%
Activity [25]: Active

O=C(O)c1cnn2c1n[n+]([O-])c1cnccc12
inhibition at 100 µM [1]: 11.4%
inhibition at 10 µM [2]: 13.2%

[O-][n+]1nc2ccnn2c2cc(O)ccc21
inhibition at 100 µM [1]: 19.7%
inhibition at 10 µM [2]: -4.21%

CN1CCN(c2ccc3c(c2)n2ncc(-c4ccccc4)c2n[n+]3[O-])CC1
inhibition at 100 µM [1]: 69.6%
inhibition at 10 µM [2]: 53%
IC50 [3]: 10 µM
IC90 [3]: > 100 µM

NC(=O)c1cnn(-c2ccncc2[N+](=O)[O-])c1N
inhibition at 100 µM [1]: 22.4%
inhibition at 10 µM [2]: 9.72%

CCCCCOc1ccc2c(c1)n1nccc1n[n+]2[O-]
inhibition at 100 µM [1]: 38%
inhibition at 10 µM [2]: -6.17%

CN(C)CCOc1ccc2c(c1)n1nccc1n[n+]2[O-]
inhibition at 100 µM [1]: 42.3%
inhibition at 10 µM [2]: -2.36%

[O-][n+]1nc2ccnn2c2cc(-c3cccs3)ccc21
inhibition at 100 µM [1]: 48.5%
inhibition at 10 µM [2]: 10.9%

CCOC(=O)c1cn[nH]c1/N=[N+](/[O-])c1cnccc1O
inhibition at 100 µM [1]: 31.5%
inhibition at 10 µM [2]: 3.87%
